Measured values reported in ChEMBL document CHEMBL1132147, “2-(2-Phenylcyclopropyl)imidazolines: reversed enantioselective interaction at I(1) and I(2) imidazoline receptors” (J Med Chem, 1999).

Legend:
[1] = target: T1, Adrenergic receptor alpha-2 (Rattus norvegicus, UniProt P22086+P19328+P22909); experiment: Displacement of [3H]-clonidine from Alpha-2 adrenergic receptor of rat cortex membranes; type: cell membranes, Membrane
T1 sequence (P22086 whole entry): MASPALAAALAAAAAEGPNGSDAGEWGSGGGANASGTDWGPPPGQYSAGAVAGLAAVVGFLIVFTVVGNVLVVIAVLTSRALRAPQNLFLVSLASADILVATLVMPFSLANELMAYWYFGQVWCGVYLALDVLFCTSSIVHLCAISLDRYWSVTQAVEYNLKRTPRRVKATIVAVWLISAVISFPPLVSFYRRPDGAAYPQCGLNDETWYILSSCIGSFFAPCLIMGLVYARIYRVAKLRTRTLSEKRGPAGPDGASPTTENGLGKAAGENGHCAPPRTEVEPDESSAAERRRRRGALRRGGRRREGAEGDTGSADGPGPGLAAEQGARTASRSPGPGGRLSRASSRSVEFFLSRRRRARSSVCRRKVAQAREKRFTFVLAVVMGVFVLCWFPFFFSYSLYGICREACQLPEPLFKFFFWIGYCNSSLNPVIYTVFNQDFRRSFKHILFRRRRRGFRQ
T1 sequence (P19328 whole entry): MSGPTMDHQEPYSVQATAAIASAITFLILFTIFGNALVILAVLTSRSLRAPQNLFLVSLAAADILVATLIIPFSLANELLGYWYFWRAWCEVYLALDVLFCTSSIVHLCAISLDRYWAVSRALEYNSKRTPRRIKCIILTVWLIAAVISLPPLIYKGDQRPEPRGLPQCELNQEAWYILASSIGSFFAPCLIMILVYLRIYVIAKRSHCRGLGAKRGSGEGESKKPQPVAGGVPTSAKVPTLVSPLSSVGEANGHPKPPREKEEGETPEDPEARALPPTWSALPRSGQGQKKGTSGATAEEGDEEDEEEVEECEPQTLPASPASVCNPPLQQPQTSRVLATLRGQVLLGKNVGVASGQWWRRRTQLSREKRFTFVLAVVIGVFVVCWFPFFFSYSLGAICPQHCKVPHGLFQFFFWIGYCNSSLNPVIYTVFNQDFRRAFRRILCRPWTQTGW
T1 sequence (P22909 whole entry): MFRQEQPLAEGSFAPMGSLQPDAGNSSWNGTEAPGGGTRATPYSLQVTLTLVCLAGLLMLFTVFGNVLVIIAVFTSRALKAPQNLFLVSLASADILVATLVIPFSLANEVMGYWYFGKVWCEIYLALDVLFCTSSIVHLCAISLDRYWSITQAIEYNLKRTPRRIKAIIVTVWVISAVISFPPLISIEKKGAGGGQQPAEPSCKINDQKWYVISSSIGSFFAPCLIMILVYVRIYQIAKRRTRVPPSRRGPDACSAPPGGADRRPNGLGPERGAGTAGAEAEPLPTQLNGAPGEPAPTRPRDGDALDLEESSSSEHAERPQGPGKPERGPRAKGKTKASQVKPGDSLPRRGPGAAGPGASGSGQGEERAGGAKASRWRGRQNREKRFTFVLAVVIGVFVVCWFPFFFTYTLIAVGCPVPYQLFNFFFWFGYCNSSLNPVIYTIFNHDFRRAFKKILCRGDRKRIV
Procedure, shortened: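 Competition binding using hydrogen oxalate salts of the compounds: [3H]clonidine on rat cortex membranes (α2) or [3H]idazoxan on rabbit kidney membranes (I2). IC50 by nonlinear regression of displacement data, converted to Ki by Cheng–Prusoff and given as pKi ± SEM.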

[2] = Displacement of [3H]idazoxan from imidazoline receptor I-2 of rabbit kidney membranes
[3] = Relative binding to I2 and I1 imidazoline receptors […]
[4] = Relative binding to I2 imidazoline and alpha-2 adrenergic receptors […]
[5] = target: Nischarin (Rattus norvegicus); experiment: Displacement of [125I]p-iodoclonidine from imidazoline receptor I-1 of PC12 cell membranes

Structure (SMILES) | Log Ki [1] | Log Ki [2] | Ratio [3] | Ratio [4] | Ki [5] [nM]
c1ccc(C2CC2C2=NCCN2)cc1 (stereo in doubt; 4a(+/-)) [listing 1 of 2 here] | -4.53 | -6.05 |  |  | 
c1ccc([C@H]2C[C@@H]2C2=NCCN2)cc1 | -6.62 | -6.91 |  |  | 
c1ccc([C@@H]2C[C@H]2C2=NCCN2)cc1 | -6.92 | -8.22 |  |  | 
c1ccc(C2CC2C2=NCCN2)cc1 (stereo in doubt; 4a(+/-)) [listing 2 of 2 here] |  |  | 7 | 33 | 
C(=C\c1ccccc1)/C1=NCCN1 [TRACIZOLINE] | -4.85 | -8.72 | 10 | 7410 | 19.1
c1ccc(C2CC2C2=NCCN2)cc1 (racemic) | -6.4 | -7.64 |  |  | 
